Assays:
Blood [1] = experiment: Biodistribution in ICR mouse blood at 370 kBq, iv after 2 mins by gamma counting; assay type: ADME, organism-based; conditions: in vivo
Method in brief: (§1)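 Male ICR mice (five weeks, 20–22 g), tail-vein injection of 18F tracer in 0.1 mL saline with 10% EtOH. Killed by decapitation at set times, n = 5 per time point. Organs removed, weighed and gamma-counted; %ID/g wet tissue from comparison with diluted aliquots of injected dose; mean ± SD.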

Heart [2] = experiment: Biodistribution in ICR mouse heart at 370 kBq, iv after 2 mins by gamma counting; assay type: ADME, organism-based; conditions: in vivo; method in brief: as §1
Stomach [3] = experiment: Biodistribution in ICR mouse stomach at 370 kBq, iv after 10 mins by gamma counting; assay type: ADME, organism-based; conditions: in vivo; method in brief: as §1
Lung [4] = experiment: Biodistribution in ICR mouse lung at 370 kBq, iv after 60 mins by gamma counting; assay type: ADME, organism-based; conditions: in vivo, 1 h; method in brief: as §1
Intestine [5] = experiment: Biodistribution in ICR mouse intestine at 370 kBq, iv after 2 mins by gamma counting; assay type: ADME, organism-based; conditions: in vivo; method in brief: as §1
Kidney [6] = experiment: Biodistribution in ICR mouse kidney at 370 kBq, iv after 2 mins by gamma counting; assay type: ADME, organism-based; conditions: in vivo; method in brief: as §1
Heart [7] = experiment: Biodistribution in ICR mouse heart at 370 kBq, iv after 60 mins by gamma counting; assay type: ADME, organism-based; conditions: in vivo, 1 h; method in brief: as §1
Spleen [8] = experiment: Biodistribution in ICR mouse spleen at 370 kBq, iv after 30 mins by gamma counting; assay type: ADME, organism-based; conditions: in vivo, 0.5 h; method in brief: as §1
Heart [9] = experiment: Biodistribution in ICR mouse heart at 370 kBq, iv after 10 mins by gamma counting; assay type: ADME, organism-based; conditions: in vivo; method in brief: as §1
Lung [10] = experiment: Biodistribution in ICR mouse lung at 370 kBq, iv after 30 mins by gamma counting; assay type: ADME, organism-based; conditions: in vivo, 0.5 h; method in brief: as §1
Bone [11] = experiment: Biodistribution in ICR mouse bone at 370 kBq, iv after 30 mins by gamma counting; assay type: ADME, organism-based, Bone element; conditions: in vivo, 0.5 h; method in brief: as §1
Liver [12] = experiment: Biodistribution in ICR mouse liver at 370 kBq, iv after 10 mins by gamma counting; assay type: ADME, organism-based; conditions: in vivo; method in brief: as §1
Intestine [13] = experiment: Biodistribution in ICR mouse intestine at 370 kBq, iv after 60 mins by gamma counting; assay type: ADME, organism-based; conditions: in vivo, 1 h; method in brief: as §1
Stomach [14] = experiment: Biodistribution in ICR mouse stomach at 370 kBq, iv after 60 mins by gamma counting; assay type: ADME, organism-based; conditions: in vivo, 1 h; method in brief: as §1
Brain [15] = experiment: Biodistribution in ICR mouse brain at 370 kBq, iv after 60 mins by gamma counting; assay type: ADME, organism-based; conditions: in vivo, 1 h; method in brief: as §1
Lung [16] = experiment: Biodistribution in ICR mouse lung at 370 kBq, iv after 2 mins by gamma counting; assay type: ADME, organism-based; conditions: in vivo; method in brief: as §1
Heart [17] = experiment: Biodistribution in ICR mouse heart at 370 kBq, iv after 30 mins by gamma counting; assay type: ADME, organism-based; conditions: in vivo, 0.5 h; method in brief: as §1
Liver [18] = experiment: Biodistribution in ICR mouse liver at 370 kBq, iv after 30 mins by gamma counting; assay type: ADME, organism-based; conditions: in vivo, 0.5 h; method in brief: as §1
Liver [19] = experiment: Biodistribution in ICR mouse liver at 370 kBq, iv after 2 mins by gamma counting; assay type: ADME, organism-based; conditions: in vivo; method in brief: as §1
Brain [20] = experiment: Biodistribution in ICR mouse brain at 370 kBq, iv after 2 mins by gamma counting; assay type: ADME, organism-based; conditions: in vivo; method in brief: as §1
Intestine [21] = experiment: Biodistribution in ICR mouse intestine at 370 kBq, iv after 10 mins by gamma counting; assay type: ADME, organism-based; conditions: in vivo; method in brief: as §1
Bone [22] = experiment: Biodistribution in ICR mouse bone at 370 kBq, iv after 2 mins by gamma counting; assay type: ADME, organism-based, Bone element; conditions: in vivo; method in brief: as §1
Kidney [23] = experiment: Biodistribution in ICR mouse kidney at 370 kBq, iv after 60 mins by gamma counting; assay type: ADME, organism-based; conditions: in vivo, 1 h; method in brief: as §1
Blood [24] = experiment: Biodistribution in ICR mouse blood at 370 kBq, iv after 30 mins by gamma counting; assay type: ADME, organism-based; conditions: in vivo, 0.5 h; method in brief: as §1
Kidney [25] = experiment: Biodistribution in ICR mouse kidney at 370 kBq, iv after 10 mins by gamma counting; assay type: ADME, organism-based; conditions: in vivo; method in brief: as §1
Brain [26] = experiment: Biodistribution in ICR mouse brain at 370 kBq, iv after 30 mins by gamma counting; assay type: ADME, organism-based; conditions: in vivo, 0.5 h; method in brief: as §1
Intestine [27] = experiment: Biodistribution in ICR mouse intestine at 370 kBq, iv after 30 mins by gamma counting; assay type: ADME, organism-based; conditions: in vivo, 0.5 h; method in brief: as §1
Bone [28] = experiment: Biodistribution in ICR mouse bone at 370 kBq, iv after 10 mins by gamma counting; assay type: ADME, organism-based, Bone element; conditions: in vivo; method in brief: as §1
Blood [29] = experiment: Biodistribution in ICR mouse blood at 370 kBq, iv after 10 mins by gamma counting; assay type: ADME, organism-based; conditions: in vivo; method in brief: as §1
Blood [30] = experiment: Biodistribution in ICR mouse blood at 370 kBq, iv after 60 mins by gamma counting; assay type: ADME, organism-based; conditions: in vivo, 1 h; method in brief: as §1
Stomach [31] = experiment: Biodistribution in ICR mouse stomach at 370 kBq, iv after 2 mins by gamma counting; assay type: ADME, organism-based; conditions: in vivo; method in brief: as §1
Lung [32] = experiment: Biodistribution in ICR mouse lung at 370 kBq, iv after 10 mins by gamma counting; assay type: ADME, organism-based; conditions: in vivo; method in brief: as §1
Spleen [33] = experiment: Biodistribution in ICR mouse spleen at 370 kBq, iv after 10 mins by gamma counting; assay type: ADME, organism-based; conditions: in vivo; method in brief: as §1
Bone [34] = experiment: Biodistribution in ICR mouse bone at 370 kBq, iv after 60 mins by gamma counting; assay type: ADME, organism-based, Bone element; conditions: in vivo, 1 h; method in brief: as §1
Spleen [35] = experiment: Biodistribution in ICR mouse spleen at 370 kBq, iv after 2 mins by gamma counting; assay type: ADME, organism-based; conditions: in vivo; method in brief: as §1
Spleen [36] = experiment: Biodistribution in ICR mouse spleen at 370 kBq, iv after 60 mins by gamma counting; assay type: ADME, organism-based; conditions: in vivo, 1 h; method in brief: as §1
[37] = Lipophilicity, log D of the compound; assay type: physicochemical; conditions: octanol/water
Method in brief: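 18F tracer (740 kBq) in 3 g n-octanol plus 3 g PBS (0.05 M, pH 7.4). Vortexed 3 min at room temperature, centrifuged 5 min at 3000 rpm; weighed samples from octanol and buffer layers counted.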

Brain [38] = experiment: Ratio of drug level in ICR mouse brain after 2 mins to ICR mouse brain after 60 mins at 370 kBq, iv; assay type: ADME, organism-based; conditions: in vivo
Method in brief: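 Same intravenous study in ICR mice (370 kBq 18F tracer in saline/10% EtOH, n = 5 per time point). Ratio is brain %ID/g at 2 min divided by brain %ID/g at 60 min post-injection.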

Brain [39] = experiment: Biodistribution in ICR mouse brain at 370 kBq, iv after 10 mins by gamma counting; assay type: ADME, organism-based; conditions: in vivo; method in brief: as §1
Kidney [40] = experiment: Biodistribution in ICR mouse kidney at 370 kBq, iv after 30 mins by gamma counting; assay type: ADME, organism-based; conditions: in vivo, 0.5 h; method in brief: as §1
Stomach [41] = experiment: Biodistribution in ICR mouse stomach at 370 kBq, iv after 30 mins by gamma counting; assay type: ADME, organism-based; conditions: in vivo, 0.5 h; method in brief: as §1
Liver [42] = experiment: Biodistribution in ICR mouse liver at 370 kBq, iv after 60 mins by gamma counting; assay type: ADME, organism-based; conditions: in vivo, 1 h; method in brief: as §1
[43] = Binding affinity to beta-amyloid

In the case of `CNc1ccc2nc(-c3ccc(OCCOCCOCC[18F])cc3)cnc2c1`, the Drug uptake (Blood [1]) is reported as 5.51 % ID/g, the Drug uptake (Heart [2]) is reported as 3.21 % ID/g and the Drug uptake (Stomach [3]) is reported as 2.81 %ID. It also gave a Drug uptake (Lung [4]) of 1.15 % ID/g, a Drug uptake (Intestine [5]) of 6.06 %ID and a Drug uptake (Kidney [6]) of 5.52 % ID/g. The Drug uptake (Heart [7]) was 1.03 % ID/g, the Drug uptake (Spleen [8]) was 1.21 % ID/g and the Drug uptake (Heart [9]) was 1.76 % ID/g. It also gave a Drug uptake (Lung [10]) of 1.76 % ID/g, a Drug uptake (Bone [11]) of 1.12 % ID/g and a Drug uptake (Liver [12]) of 14.09 % ID/g. It also gave a Drug uptake (Intestine [13]) of 39.02 %ID, a Drug uptake (Stomach [14]) of 6.53 %ID and a Drug uptake (Brain [15]) of 0.64 % ID/g. It also gave a Drug uptake (Lung [16]) of 4.07 % ID/g, a Drug uptake (Heart [17]) of 1.19 % ID/g and a Drug uptake (Liver [18]) of 7.9 % ID/g. The Drug uptake (Liver [19]) was 14.18 % ID/g, the Drug uptake (Brain [20]) was 2.49 % ID/g and the Drug uptake (Intestine [21]) was 12.26 %ID. The Drug uptake (Bone [22]) was 1.49 % ID/g, the Drug uptake (Kidney [23]) was 1.65 % ID/g and the Drug uptake (Blood [24]) was 2.38 % ID/g. It also gave a Drug uptake (Kidney [25]) of 3.91 % ID/g, a Drug uptake (Brain [26]) of 0.83 % ID/g and a Drug uptake (Intestine [27]) of 32.83 %ID. It also gave a Drug uptake (Bone [28]) of 1 % ID/g, a Drug uptake (Blood [29]) of 3.32 % ID/g and a Drug uptake (Blood [30]) of 1.54 % ID/g. The Drug uptake (Stomach [31]) was 1.55 %ID, the Drug uptake (Lung [32]) was 2.4 % ID/g and the Drug uptake (Spleen [33]) was 1.65 % ID/g. For the same compound, the Drug uptake (Bone [34]) was 1.78 % ID/g, the Drug uptake (Spleen [35]) was 2.07 % ID/g and the Drug uptake (Spleen [36]) was 0.94 % ID/g. The logD [37] was 2.79, the Ratio (Brain [38]) was 3.89 and the Drug uptake (Brain [39]) was 1.44 % ID/g. It also gave a Drug uptake (Kidney [40]) of 3.27 % ID/g, a Drug uptake (Stomach [41]) of 3.21 %ID and a Drug uptake (Liver [42]) of 4.89 % ID/g.

`[11CH3]Nc1ccc(-c2nc3ccc(O)cc3s2)cn1` showed a Ki [43] of 1.7 nM.
